Results of several laboratories.
Protocols differ between the studies behind these lines.
Target: Receptor tyrosine-protein kinase erbB-4 (ERBB4, Homo sapiens, UniProt Q15303)

SMILES | assay | setting | endpoint | value
C=CC(=O)Nc1cc(Nc2nccc(Nc3cc(Cl)c(F)cc3C(C)(C)O)n2)c(OC)cc1N1CC[C@@H](N(C)C)C1 | enzyme activity, inhibitor | 1 µM | inhibition | 88%
CS(=O)(=O)CCNCc1ccc(-c2ccc3ncnc(Nc4ccc(OCc5cccc(F)c5)c(Cl)c4)c3c2)o1 | cell-free assay | 0.5 µM | remaining signal | 11.2%
CC(C)CC(=O)N1CCc2nc(-c3ccc(Br)cc3)nc(N(C)Cc3ccccc3)c2C1 | cell-free assay, competition with immobilised ligand | 0.1 µM | remaining binding | 94%
Cn1c(=O)n(-c2ccc(C(C)(C)C#N)cc2)c2c3cc(-c4cnc5ccccc5c4)ccc3ncc21 | enzyme activity, inhibitor | 10 µM | remaining activity | 117%
COc1cc(Nc2cnc(C#N)c(O[C@H](C)CN(C)C)n2)ncc1-c1cnn(C)c1 | enzyme activity, inhibitor, radiometric | 1 µM | remaining activity | 101%
Cc1sc(C(=O)NC2COC2)cc1-n1cc(NC(=O)Nc2c(F)cccc2Cl)cn1 | enzyme activity, inhibitor | 10 µM | remaining activity | 95%
COc1cc2ncnc(Nc3ccc(F)c(Cl)c3)c2cc1OCCCN1CCOCC1 | cell-free assay | 0.5 µM | remaining signal | 24.2%
Cc1cnc(NC2CCOCC2)nc1-n1cnc(C(=O)NC(CN)c2cc(F)cc(Cl)c2)c1 (stereo not shown) | enzyme activity, inhibitor, radiometric | 1 µM | remaining activity | 108%
COc1cc(/C=C/C(=O)CC(=O)/C=C/c2ccc(O)c(OC)c2)ccc1O | enzyme activity, inhibitor | 1 µM | activity vs control | 71%
CN(C)c1ncnc(-c2ccc3nc(Nc4cc(CN5CCN(C(=O)CC(F)(F)F)CC5)ccn4)[nH]c3c2)c1Cl | cell-free assay, competition with immobilised ligand | 1 µM | remaining binding | 99%
CCN(CC)CCNC(=O)c1c(C)[nH]c(/C=C2\C(=O)Nc3ccc(F)cc32)c1C | cell-free assay | 0.5 µM | remaining signal | 94.8%
CC(=O)c1c(NS(C)(=O)=O)c2cc(-c3ccc(Cl)cc3)c(-c3ccc(Cl)cc3Cl)nc2n(C)c1=O | cell-free assay, competition with immobilised ligand | 1 µM | remaining binding | 100%
Cc1ccc(C(=O)Nc2ccc(CN3CCN(C)CC3)c(C(F)(F)F)c2)cc1C#Cc1cnc2cccnn12 | enzyme activity, inhibitor | 23.5 nM | remaining activity | 57%
Cc1ccc(Nc2nccc(N(C)c3ccc4c(C)n(C)nc4c3)n2)cc1S(N)(=O)=O | enzyme activity, inhibitor | 0.3 µM | inhibition | -9%
COc1cc(Cl)c(C(=O)N[C@@H](CN[C@H]2CC[C@@H](N)CC2)Cc2ccc(C#N)cc2)cc1-c1ccc(CN[C@H](C)c2ccc(C)cc2)o1 | enzyme activity, inhibitor | 1 µM | remaining activity | 99%
O=C(Nc1cccnn1)N1CCC(=Cc2cccc(Oc3ccc(C(F)(F)F)cn3)c2)CC1 | cell-free assay, competition with immobilised ligand | 1 µM | remaining binding | 100%
N#CCCc1ccc2c(c1)-c1[nH]c3ccc([N+](=O)[O-])cc3c1CC(=O)N2 | cell-free assay | 0.5 µM | remaining signal | 91.8%
CC(C)(C)c1nc(-c2cccc(NS(=O)(=O)c3c(F)cccc3F)c2F)c(-c2ccnc(N)n2)s1 | enzyme activity, inhibitor, radiometric | 1 µM | remaining activity | 91%
Cc1cc(-n2nc(Cc3cc(F)cc(C(F)(F)F)c3)nc2C)ccc1C(N)=O | cell-free assay, competition with immobilised ligand | 1 µM | remaining binding | 67%
Nc1ncnc2occ(-c3ccc(NC(=O)Nc4cc(C(F)(F)F)ccc4F)cc3)c12 | cell-free assay, inhibitor | 20 µM | remaining signal | 57%
COc1cc2nccc(Oc3ccc(NC(=O)c4c5n(n(-c6ccc(F)cc6)c4=O)CCCC5)cc3)c2cc1OC | enzyme activity, inhibitor | 0.1 µM | inhibition | -17%
COc1cc2ncnc(Nc3ccc(Oc4ccccc4)cc3C)c2cc1OC | enzyme activity, inhibitor | 1 µM | inhibition | 98%
CN(C)C(=O)Cn1cc(-c2nc([C@@](C)(c3ccc(-c4cnc(N)nc4)cc3)C3CC3)no2)cn1 | cell-free assay, competition with immobilised ligand | 1 µM | remaining binding | 100%
FC(F)c1nc2ccccc2n1-c1nc(N2CCOCC2)nc(N2CCOCC2)n1 | enzyme activity, inhibitor | 10 µM | remaining activity | 103%
O=C(NC[C@@H]1[C@H]2CN(C(=O)OCc3cc(C(F)(F)F)cc(C(F)(F)F)c3)C[C@@H]12)c1ccc2[nH]nnc2c1 | cell-free assay, competition with immobilised ligand | 1 µM | remaining binding | 100%
CCCOc1ccc(OC)c(F)c1C(=O)c1ccc(C(=O)N[C@@H]2CNC[C@H]2NC(=O)c2ccc3[nH]ncc3c2)cc1 | enzyme activity, inhibitor | 10 µM | remaining activity | 92%
NS(=O)(=O)c1cc(NC(=O)C2(c3ccccc3Cl)CC2)ccc1Oc1cccc(Cl)c1 | cell-free assay, competition with immobilised ligand | 1 µM | remaining binding | 75%
Cc1ccc(C(=O)NCc2ccsc2)cc1C#Cc1cn(C(C)C)c2ncnc(N)c12 | enzyme activity, inhibitor | 1 µM | activity vs control | 52%
